These results are taken from ChEMBL document CHEMBL1667787, “Synthesis and in vitro cytotoxicity evaluation of some fluorinated hexahydropyrimidine derivatives” (Bioorg Med Chem Lett, 2011).

This assay can be described thus: Cytotoxicity against human COLO320 cells after 72 hrs by Alamar Blue assay. The assay is classed as functional, cell-based. The following applies: COLO 320, 72 h. The gist of the method:
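COLO 320 HSR cells (ATCC) kept in RPMI 1640 with 10% FBS, bicarbonate, pyruvate, Hepes and antibiotics at 37 °C, 5% CO2. Seeded 1 × 10^4 cells/well, attached 24 h, then exposed 72 h to compound or DMSO vehicle. AlamarBlue added 1:10, incubated overnight at 37 °C, fluorescence read at 560 nm excitation/590 nm emission. Triplicates, means; IC50 by linear regression.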
For orientation: Resazurin is reduced to fluorescent resorufin, in cell work by metabolically active cells.
One may read the IC50 as the midpoint of a concentration-inhibition curve. `CCOC(=O)[C@@H]1[C@@H](c2cccc(C#N)c2)NC(=S)N[C@@]1(O)C(F)(F)F`: the IC50 was over 100 µM.

Turning to `CCOC(=O)[C@@H]1[C@@H](c2ccc(F)cc2)NC(=S)N[C@@]1(O)C(F)(F)F`, half-maximal inhibition (IC50) required 75 µM.

Consider `COc1ccc([C@H]2NC(=S)N[C@@](O)(C(F)(F)F)[C@@H]2C(=O)c2ccco2)cc1`, for which the midpoint of inhibition, the IC50, lay at 11.5 µM.

As for `O=C(c1cccs1)[C@@H]1[C@@H](c2ccc3c(c2)OCO3)NC(=S)N[C@@]1(O)C(F)(F)F`, half-maximal inhibition (IC50) was put at 62.5 µM.

In turn, `O=C(c1cccs1)[C@@H]1[C@@H](c2cccc(O)c2)NC(=S)N[C@@]1(O)C(F)(F)F` returned an IC50 of 72 µM.

For the compound `O=C(c1ccc2ccccc2c1)[C@@H]1[C@@H](c2ccc3c(c2)OCO3)NC(=S)N[C@@]1(O)C(F)(F)F`, the IC50 is 9.9 µM.

`COC(=O)[C@@H]1[C@@H](c2cccc(O)c2)NC(=S)N[C@@]1(O)C(F)(F)F` returned an IC50 of over 100 µM.

`CCOC(=O)C1=C(C(F)(F)F)NC(=S)NC1c1ccc2c(c1)OCO2` (stereo unspecified): the IC50 turned out to be 12.2 µM.

`COc1ccc([C@H]2NC(=S)N[C@@](O)(C(F)(F)F)[C@@H]2C(=O)c2cccs2)cc1` yielded an IC50 of 75 µM.

Regarding `CCOC(=O)C1=C(C(F)(F)F)NC(SCC(=O)c2ccc(C(F)(F)F)cc2)NC1c1ccc2c(c1)OCO2` (stereo unspecified), it took 8.1 µM to reach half-maximal inhibition (IC50).

`O=C(c1ccco1)[C@@H]1[C@@H](c2ccc3c(c2)OCO3)NC(=S)N[C@@]1(O)C(F)(F)F` yielded an IC50 of 67 µM.

In turn, `O=C(c1ccco1)[C@@H]1[C@@H](c2ccccc2)NC(=S)N[C@@]1(O)C(F)(F)F` registered an IC50 of 63 µM.

Consider `CCOC(=O)[C@@H]1[C@@H](c2ccccc2Br)NC(=S)N[C@@]1(O)C(F)(F)F`, for which the IC50 worked out at 73 µM.

Consider `CCOC(=O)[C@@H]1[C@@H](c2ccc3c(c2)OCO3)NC(=S)N[C@@]1(O)C(F)(F)F`, for which inhibition was half-maximal at 75 µM (IC50).

The compound `O=C(c1ccco1)[C@@H]1[C@@H](c2cccc(O)c2)NC(=S)N[C@@]1(O)C(F)(F)F` yielded an IC50 of over 100 µM.

As for `CCOC(=O)[C@@H]1[C@@H](c2cccc(O)c2)NC(=S)N[C@@]1(O)C(F)(F)F`, the concentration for half-maximal inhibition (IC50) was over 100 µM.
